Measured values reported in ChEMBL document CHEMBL1145453, “Abietane diterpenes from Salvia miltiorrhiza inhibit the activation of hypoxia-inducible factor-1” (J Nat Prod, 2007).

Columns and labels:
[1] = molecular target: T1, Hypoxia inducible factors; HIF-1-alpha, HIF-2-alpha (Homo sapiens, UniProt Q16665+Q99814); assay: Inhibition of HIF1 activation in human AGS cells assessed as inhibition of hypoxia-induced luciferase expression after 16 hrs by reporter assay; assay type: cell-based
Outline: (§1)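 Cells transiently cotransfected with pGL3-HRE-luciferase (six HRE copies from human VEGF gene) plus pRL-CMV, plated at 5 × 10^4 cells/well, grown 48 h, then exposed to varied compound concentrations (up to 20 µM) for 16 h at 1% O2/94% N2/5% CO2, 37 °C. Dual-luciferase read-out, firefly normalized to Renilla; IC50 from mean ± SD of three experiments; 17-DMAG positive control.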

[2] = molecular target: T1, Hypoxia inducible factors; HIF-1-alpha, HIF-2-alpha; assay: Inhibition of HIF1 activation in human Hep3B cells assessed as inhibition of hypoxia-induced luciferase expression after 16 hrs by reporter assay; assay type: cell-based; conditions: hep 3b2; outline: as §1
[3] = system: AGS; assay: Viability of human AGS cells under normoxic conditions after 24 hrs by MTT assay; assay type: functional, cell-based
Outline: (§2)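 Cells seeded 5 × 10^4/well, settled 3 h at 37 °C, then exposed to a concentration range of compound under normoxia or hypoxia (1% O2) for 24 h. MTT (10 µL of 5 mg/mL stock) added for 4 h, formazan dissolved in DMSO, absorbance at 570 nm; LD50 derived, mean ± SD of three experiments.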

[4] = system: AGS; assay: Viability of human AGS cells under hypoxic conditions after 24 hrs by MTT assay; assay type: functional, cell-based; outline: as §2
[5] = Viability of human Hep3B cells under normoxic conditions after 24 hrs by MTT assay; assay type: functional, cell-based, Hep 3B2; outline: as §2
[6] = Viability of human Hep3B cells under hypoxic conditions after 24 hrs by MTT assay; assay type: functional, cell-based, Hep 3B2; outline: as §2
[7] = system: Hep 3B2; assay: Inhibition of hypoxia-induced HIF1alpha accumulation in Hep3B cells; assay type: functional, cell-based; conditions: Homo sapiens
Outline: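 Hep3B cells plated at 1.5 × 10^5 cells per cm2, grown overnight at 37 °C, exposed to a range of concentrations for 1 h, then held 12 h hypoxic (1% O2, 94% N2, 5% CO2, 37 °C). HIF-1α was measured in total lysates (50 µg) by Western blot after 6% SDS-PAGE with rabbit anti-HIF-1α, with ECL detection. TOPO I served as loading control.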

[8] = Suppression of hypoxia-induced VEGF mRNA expression in Hep3B cells after 1 hr by RT-PCR; assay type: functional, cell-based; conditions: Homo sapiens; Hep 3B2; in the assay text read “after 16 hr” for “after 1 hr”
Outline: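 Hep3B cells pretreated 1 h with graded compound concentrations, then held 16 h under hypoxia (1% O2, 94% N2, 5% CO2, 37 °C). Total RNA isolated and VEGF transcript detected by RT-PCR, product identity confirmed by sequencing.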

[9] = system: Hep 3B2; assay: Inhibition of hypoxia-induced secreted VEGF levels in Hep3B cells after 16 hr by ELISA; conditions: Homo sapiens

IC50 [1] [µM]	IC50 [2] [µM]	IC50 [3] [µM]	IC50 [4] [µM]	IC50 [9] [µM]	SMILES	IC50 [5] [µM]	IC50 [6] [µM]	IC50 [7] [µM]	Activity [8]
0.34	0.28	35.7	21.2	3.5	CC(C)C1=CC(=O)c2c(ccc3c2C=CCC3(C)C)C1=O [SIBIRIQUINONE A]	> 50	> 50	0.4	Dose-dependent effect
12.7	> 20	> 50	–	–	C[C@H](CO)C1=C(O)C(=O)c2c(ccc3c2CCCC3(C)C)C1=O [NEOCRYPTOTANSHINONE]	> 50	–	–	–
7.48	7.34	> 50	–	–	COC(=O)[C@@]1(C)CCCc2c1ccc1c2C(=O)C(=O)c2c(C)coc2-1 [METHYL TANSHINONATE]	> 50	–	–	–
7.53	6.18	10	6.8	–	Cc1coc2c1C(=O)C(=O)c1c-2ccc2c1CCCC2(C)C [TANSHINONE IIA]	> 50	> 50	–	–
> 20	> 20	> 50	–	–	Cc1cccc2c3c(ccc12)C(=O)C(=O)C1=C3OC[C@H]1C [DIHYDROISOTANSHINONE II]	> 50	–	–	–
12.5	8.51	> 50	–	–	Cc1coc2c1C(=O)C(=O)c1c-2ccc2c(C)cccc12 [TANSHINONE I]	> 50	–	–	–
3.36	3.18	> 50	> 50	–	CC(C)C1=CC(=O)c2c(ccc3c2CCCC3(C)C)C1=O [SIBIRIQUINONE B]	> 50	> 50	–	–
> 20	> 20	> 50	–	–	Cc1cccc2c3c(ccc12)C(=O)C(C(C)CO)=C(O)C3=O (stereo unspecified) [DANSHENXINKUN A]	> 50	–	–	–
15.1	10.6	21.6	–	–	Cc1cccc2c3c(ccc12)C(=O)C(C(C)C)=CC3=O [12-DEOXYTANSHINQUINONE B]	> 50	–	–	–

SMILES	IC50 [1] [µM]	IC50 [2] [µM]	IC50 [3] [µM]	IC50 [4] [µM]	IC50 [9] [µM]	IC50 [5] [µM]	IC50 [6] [µM]	IC50 [7] [µM]	Activity [8]
Cc1cccc2c3c(ccc12)C1=C(C(=O)C3=O)[C@@H](C)CO1 [DIHYDROTANSHINONE I]	2.05	2.29	> 50	47.7	–	> 50	> 50	3.2	–
C[C@H]1COC2=C1C(=O)C(=O)c1c2ccc2c1CCCC2(C)C [CRYPTOTANSHINONE]	1.58	1.36	13.5	10.2	–	> 30	> 30	–	–
CO[C@H]1/C=C\C=C(/C)C(=O)NC2=CC(=O)C(NCCN(C)C)=C(C[C@@H](C)C[C@H](OC)[C@H](O)[C@@H](C)/C=C(\C)[C@@H]1OC(N)=O)C2=O [ALVESPIMYCIN]	0.036	0.061	–	–	–	> 50	–	–	–
